Data: ChEMBL document CHEMBL2424551, “Synthesis, in vitro evaluation and molecular modelling of naphthalimide analogue as anticancer agents” (2013)
Activity calls are given as the source filed them. The rule behind the calls is not given here.

Legend:
Format in all cases: functional
RPMI-8226 = assay: Growth inhibition of human RPMI8226 cells at 10 uM after 48 hrs by SRB assay; settings: RPMI-8226, 48 h, read-out: GI
How it was run: (§1)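 Cells grown in RPMI 1640 with 5% FBS and 2 mM L-glutamine, plated at 5000–40,000 cells/well by doubling time and preincubated 24 h (37 °C, 5% CO2); a time-zero plate is TCA-fixed. Single dose added, then 48 h incubation. Fixed with cold TCA, stained with 0.4% SRB, dye solubilized in 10 mM Tris base, absorbance at 515 nm; percent growth vs time-zero and untreated control.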

T47D = assay: Growth inhibition of human T47D cells at 10 uM after 48 hrs by SRB assay; settings: read-out: GI
How it was run: (§2)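 NCI 60-cell-line screen with a single 10 µM dose. Cells are grown in RPMI 1640 with 5% FBS and 2 mM L-glutamine, plated at 5000–40,000 cells/well according to doubling time, and preincubated 24 h at 37 °C, 5% CO2; time-zero plates are TCA-fixed at that point. Drug exposure is 48 h. Adherent cells are fixed with cold TCA, stained with 0.4% SRB in 1% acetic acid and read at 515 nm. Percent growth is calculated relative to time-zero and untreated controls and reported as GI%.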

PC-3 = assay: Growth inhibition of human PC3 cells at 10 uM after 48 hrs by SRB assay; settings: PC-3, 48 h, read-out: GI; how it was run: as §1
UO-31 = assay: Growth inhibition of human UO31 cells at 10 uM after 48 hrs by SRB assay; settings: UO-31, 48 h, read-out: GI; how it was run: as §2
SK-MEL-5 = assay: Growth inhibition of human SK-MEL-5 cells at 10 uM after 48 hrs by SRB assay; settings: SK-MEL-5, 48 h, read-out: GI; how it was run: as §1
OVCAR-5 = assay: Growth inhibition of human OVCAR5 cells at 10 uM after 48 hrs by SRB assay; settings: OVCAR-5, 48 h, read-out: GI; how it was run: as §1
HCT-15 = assay: Growth inhibition of human HCT15 cells at 10 uM after 48 hrs by SRB assay; settings: HCT-15, 48 h, read-out: GI; how it was run: as §1
OVCAR-8 = assay: Growth inhibition of human OVCAR8 cells at 10 uM after 48 hrs by SRB assay; settings: OVCAR-8, 48 h, read-out: GI; how it was run: as §1
SW-620 = assay: Growth inhibition of human SW620 cells at 10 uM after 48 hrs by SRB assay; settings: SW-620, 48 h, read-out: GI; how it was run: as §2
[1] = Growth inhibition of human NCI-ADR-RES cells at 10 uM after 48 hrs by SRB assay; settings: read-out: GI; how it was run: as §1
SNB-19 = assay: Growth inhibition of human SNB19 cells at 10 uM after 48 hrs by SRB assay; settings: SNB-19, 48 h, read-out: GI; how it was run: as §2
NCI-H226 = assay: Growth inhibition of human NCI-H226 cells at 10 uM after 48 hrs by SRB assay; settings: NCI-H226, 48 h, read-out: GI; how it was run: as §1
TK-10 = assay: Growth inhibition of human TK10 cells at 10 uM after 48 hrs by SRB assay; settings: TK-10, 48 h, read-out: GI; how it was run: as §2
HOP-62 = assay: Growth inhibition of human HOP62 cells at 10 uM after 48 hrs by SRB assay; settings: HOP-62, 48 h, read-out: GI; how it was run: as §1
MOLT-4 = assay: Growth inhibition of human MOLT4 cells at 10 uM after 48 hrs by SRB assay; settings: MOLT-4, 48 h, read-out: GI; how it was run: as §1
786-0 = assay: Growth inhibition of human 786-0 cells at 10 uM after 48 hrs by SRB assay; settings: 786-0, 48 h, read-out: GI; how it was run: as §1
DU-145 = assay: Growth inhibition of human DU145 cells at 10 uM after 48 hrs by SRB assay; settings: DU-145, 48 h, read-out: GI; how it was run: as §1
A549 = assay: Growth inhibition of human A549 cells at 10 uM after 48 hrs by SRB assay; settings: A549, 48 h, read-out: GI; how it was run: as §1
Malme-3M = assay: Growth inhibition of human MALME-3M cells at 10 uM after 48 hrs by SRB assay; settings: read-out: GI; how it was run: as §1
SF-268 = assay: Growth inhibition of human SF268 cells at 10 uM after 48 hrs by SRB assay; settings: SF-268, 48 h, read-out: GI; how it was run: as §1
NCI-H522 = assay: Growth inhibition of human NCI-H522 cells at 10 uM after 48 hrs by SRB assay; settings: NCI-H522, 48 h, read-out: GI; how it was run: as §1
OVCAR-3 = assay: Growth inhibition of human OVCAR3 cells at 10 uM after 48 hrs by SRB assay; settings: OVCAR-3, 48 h, read-out: GI; how it was run: as §1
MDA-MB-468 = assay: Growth inhibition of human MDA-MB-468 cells at 10 uM after 48 hrs by SRB assay; how it was run: as §1
KM12 = assay: Growth inhibition of human KM12 cells at 10 uM after 48 hrs by SRB assay; settings: KM12, 48 h, read-out: GI; how it was run: as §1

SMILES	inhibition of growth at 10 µM (RPMI-8226) [%]	inhibition of growth at 10 µM (T47D) [%]	inhibition of growth at 10 µM (PC-3) [%]	inhibition of growth at 10 µM (UO-31) [%]	inhibition of growth at 10 µM (SK-MEL-5) [%]	inhibition of growth at 10 µM (OVCAR-5) [%]	inhibition of growth at 10 µM (HCT-15) [%]	inhibition of growth at 10 µM (OVCAR-8) [%]	inhibition of growth at 10 µM (SW-620) [%]	inhibition of growth at 10 µM [1] [%]	inhibition of growth at 10 µM (SNB-19) [%]	inhibition of growth at 10 µM (NCI-H226) [%]	inhibition of growth at 10 µM (HOP-62) [%]	inhibition of growth at 10 µM (MOLT-4) [%]	inhibition of growth at 10 µM (786-0) [%]	inhibition of growth at 10 µM (DU-145) [%]	inhibition of growth at 10 µM (A549) [%]	inhibition of growth at 10 µM (Malme-3M) [%]	inhibition of growth at 10 µM (SF-268) [%]	inhibition of growth at 10 µM (NCI-H522) [%]	also measured
O=c1c2cccc3c(Nc4ccccn4)ccc(c32)c2nc3ccccc3n12	51	53.4	36	53.5	48.2	< 20	40.8	24.6	22.9	25.4	< 20	30.4	32.2	38.2	< 20	< 20	29.1	< 20	< 20	43.4	inhibition of growth at 10 µM (TK-10): 34.2%; inhibition of growth at 10 µM (OVCAR-3): 30%; growth inhibition (GI) (MDA-MB-468): Active; inhibition of growth at 10 µM (KM12): 25.2%
O=c1c2cccc3c(Nc4c(F)cccc4F)ccc(c32)c2nc3ccccc3n12	24.6	47.3	< 20	49.4	< 20	< 20	24.5	< 20	< 20	< 20	< 20	24.9	< 20	25.9	< 20	< 20	< 20	< 20	< 20	< 20	inhibition of growth at 10 µM (OVCAR-3): < 20%; growth inhibition (GI) (MDA-MB-468): Active; inhibition of growth at 10 µM (KM12): 21.1%
O=c1c2cccc3c(NC4CCCCC4)ccc(c32)c2nc3ccccc3n12	24.4	67.5	20.1	58.6	33.9	< 20	25.2	< 20	< 20	< 20	< 20	28	< 20	50.2	< 20	< 20	33.5	< 20	< 20	38.5	inhibition of growth at 10 µM (TK-10): 22.6%; inhibition of growth at 10 µM (OVCAR-3): < 20%; growth inhibition (GI) (MDA-MB-468): Active; inhibition of growth at 10 µM (KM12): < 20%
CCCCNc1ccc2c3c1cccc3c(=O)n1c3ccccc3nc21	< 20	64.3	< 20	41.4	24.5	< 20	23.8	< 20	< 20	< 20	< 20	26.3	< 20	30.6	< 20	< 20	23.4	< 20	< 20	28.1	inhibition of growth at 10 µM (TK-10): 29.8%; inhibition of growth at 10 µM (OVCAR-3): < 20%; growth inhibition (GI) (MDA-MB-468): Active; inhibition of growth at 10 µM (KM12): 22.3%
